IDH1 R132H inh – inhibitors of IDH1 R132H reductase, primary screen, biochemical, plate reader, single point | Isocitrate dehydrogenase [NADP] cytoplasmic (Homo sapiens), O75874 | diaphorase/resazurin fluorescence, 60 min | inhibition, % at 10 µM | hit rate 0.18% among 70,000 | AID 624101, 2012; in the data active means inhibition above about 34%; inconclusive means no clear call, values can overlap the other calls; inactive means below about 11%
Target sequence (O75874 whole entry R132H): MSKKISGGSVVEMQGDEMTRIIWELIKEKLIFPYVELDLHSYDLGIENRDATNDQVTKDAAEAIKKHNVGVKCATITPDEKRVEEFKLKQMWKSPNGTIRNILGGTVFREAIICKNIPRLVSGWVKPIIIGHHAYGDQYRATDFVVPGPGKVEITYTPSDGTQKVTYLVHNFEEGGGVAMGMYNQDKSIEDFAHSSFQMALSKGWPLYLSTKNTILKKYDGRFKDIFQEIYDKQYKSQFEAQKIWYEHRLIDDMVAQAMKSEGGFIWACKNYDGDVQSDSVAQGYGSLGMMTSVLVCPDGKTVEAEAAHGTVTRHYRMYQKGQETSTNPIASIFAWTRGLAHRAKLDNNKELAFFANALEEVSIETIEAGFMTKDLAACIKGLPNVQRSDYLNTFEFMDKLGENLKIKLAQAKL
T cruzi growth – T. cruzi intracellular proliferation inhibitors, primary screen, cell-based, beta-gal Tulahuen parasites, NIH3T3 host, luminescence | T. cruzi beta-gal in NIH3T3, GalScreen luminescence, 90 h | inhibition, % at 8.34 µM | hit rate 5.9% among 77,000 | AID 624255, 2012;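 active means mean inhibition above about 93%, with at least 55% of replicates each passing it, limit read from the data, passing the limit was not always enough; inconclusive means only one of those two conditions holds; inactive means neither condition holds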
KDM4C inh – inhibitors of GASC-1 (KDM4C) histone demethylase, primary screen, biochemical, single concentration HTS | GST-KDM4C 2-372, H3K9me3 peptide, LANCE TR-FRET | inhibition, % at 12.5 µM | hit rate 0.15% among 96,000 | AID 720574, 2013;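 active means mean replicate inhibition above about 25%, with at least 55% of replicates also reaching it, limit read from the data, passing the limit was not always enough; inconclusive means only one of those two conditions met; inactive means neither condition met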
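material = GST-tagged GASC-1 (JMJD2C) catalytic fragment, aa 2-372 | amount = enzyme final amount 10 nM | medium = HEPES buffer, pH 7.5, plus ascorbate | also added = H3K9me3 peptide substrate, Fe(II), 2-oxoglutarate | dosing = single dose | times = 30 min demethylation and 1 h detection at room temperature | detection = LANCE TR-FRET | read-out basis = Fall in 671/618 emission ratio as inhibition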
Pf Dd2 inh – P. falciparum Dd2 growth inhibitors, primary screen, SYBR Green fluorescence, single dose replicates; 72 h; active compounds read low; activity change, % at 10 µM; hit rate 2.3% among 94,000; AID 1159554, 2015; in the data active means activity change below about -80%; inconclusive means no clear call, values can overlap the other calls
Each line names hits and unclear results; the compound was inactive in the other large screens. Hits are enriched below; roughly 5.9% of the tested compounds scored in any of these assays.

C[C@@H]1CN([C@H](C)CO)C(=O)c2cc(NC(=O)Nc3ccccc3)ccc2O[C@@H](C)CCCCO[C@@H]1CN(C)Cc1ccc(Cl)c(Cl)c1	Pf Dd2 inh -85.1 (no result: IDH1 R132H inh)
CS(=O)(=O)N(CC(=O)Nc1cccc([N+](=O)[O-])c1)c1ccc2c3c(cccc13)CC2	none (no result: T cruzi growth, KDM4C inh, Pf Dd2 inh)
CSc1ccccc1NC(=O)Cn1c(-c2nonc2N)nc2ccccc21	none (no result: T cruzi growth, KDM4C inh, Pf Dd2 inh)
O=C(NO)c1ccc(C(=O)N/N=C/c2ccc(I)cc2)cc1	none (no result: T cruzi growth, KDM4C inh, Pf Dd2 inh)
N#C[C@@H]1[C@@H](c2ccccc2-c2ccccc2F)[C@H](CO)N1C(=O)C1CC1	Pf Dd2 inh -88 (no result: IDH1 R132H inh, T cruzi growth)
C[C@H](CO)N1C[C@H](C)[C@H](CN(C)S(=O)(=O)c2ccc([N+](=O)[O-])cc2)OCc2ccccc2-c2c(n(C)c3ccccc23)C1=O	Pf Dd2 inh -92 (no result: IDH1 R132H inh, T cruzi growth)
COc1ccccc1C#Cc1ccc2c(c1)O[C@H](CN(C)Cc1cccnc1)[C@@H](C)CN([C@@H](C)CO)S2(=O)=O	none (no result: T cruzi growth)
Cc1nc(-c2ccccc2O)n(CCN2CCOCC2)n1	none (no result: T cruzi growth, KDM4C inh, Pf Dd2 inh)
C[C@@H]1CN([C@@H](C)CO)C(=O)c2cccc(NC(=O)CCCCCC(=O)Nc3ccccc3N)c2O[C@H]1CN(C)Cc1ccc2c(c1)OCO2	Pf Dd2 inh -88.1 (no result: T cruzi growth)
COc1ccc(S(=O)(=O)N(C)C[C@H]2Oc3c(NC(=O)CCCCCC(=O)Nc4ccccc4N)cccc3C(=O)N([C@H](C)CO)C[C@@H]2C)cc1	none (no result: T cruzi growth)
C[C@@H]1CN([C@H](C)CO)C(=O)c2cc(NC(=O)Nc3cccc4ccccc34)ccc2O[C@@H](C)CCCCO[C@@H]1CN(C)S(=O)(=O)c1ccc(F)cc1	Pf Dd2 inh -87 (no result: IDH1 R132H inh)
C[C@@H]1CN([C@@H](C)CO)C(=O)c2cc(NC(=O)CCCCCC(=O)Nc3ccccc3N)ccc2O[C@@H](C)CCCCO[C@@H]1CN(C)C(=O)Nc1ccc(C(F)(F)F)cc1	Pf Dd2 inh -82 (no result: IDH1 R132H inh)
C[C@H](CO)N1C[C@H](C)[C@@H](CN(C)Cc2ccc(-c3ccccc3)cc2)Oc2c(NC(=O)CCCCCC(=O)Nc3ccccc3N)cccc2C1=O	Pf Dd2 inh -87 (no result: T cruzi growth)
COc1ccc(OC)c(-c2cc(C(=O)NCCc3ccccc3OC)c3ccccc3n2)c1	none (no result: T cruzi growth, KDM4C inh, Pf Dd2 inh)
COC(=O)c1ccc(CN2CC(=O)N3[C@H](CO)[C@@H](c4ccc(-c5ccccc5F)cc4)[C@H]3C2)cc1	Pf Dd2 inh -83 (no result: IDH1 R132H inh, T cruzi growth)
CC(C)CC#Cc1cnc2c(c1)C(=O)N([C@@H](C)CO)C[C@@H](C)[C@@H](CN(C)C(=O)C1CCCCC1)O2	none
O=C(CCN1C(=O)C2C3C=CC(C3)C2C1=O)Oc1cccc2cccnc12 (configuration not stated)	none (no result: T cruzi growth, KDM4C inh, Pf Dd2 inh)
CN(C)c1ccc2c(c1)[C@H]1C[C@@H](CC(=O)NCc3ccccc3)O[C@@H](CO)[C@H]1O2	KDM4C inh 40
C[C@H](CO)N1C[C@H](C)[C@@H](CN(C)C(=O)C2CCCCC2)Oc2cc(C#CCN(C)C)ccc2S1(=O)=O	none (no result: IDH1 R132H inh, T cruzi growth)
CCCN(C)C[C@@H]1OCCCC[C@H](C)Oc2ccc(NS(=O)(=O)c3ccc(C)cc3)cc2C(=O)N([C@@H](C)CO)C[C@H]1C	Pf Dd2 inh -93.9 (no result: IDH1 R132H inh)
C[C@H]1CN([C@@H](C)CO)C(=O)c2cccc(NC(=O)c3ccc(-c4nccs4)cc3)c2O[C@@H]1CN(C)Cc1ccc(C(=O)Nc2ccccc2N)cc1	T cruzi growth 104, Pf Dd2 inh -90 (no result: IDH1 R132H inh)
COc1ccc(NC(=O)Nc2ccc3c(c2)C(=O)N([C@H](C)CO)C[C@H](C)[C@H](CN(C)Cc2ccc(C(=O)Nc4ccccc4N)cc2)OCCCC[C@@H](C)O3)cc1	Pf Dd2 inh -87 (no result: T cruzi growth)
C[C@H]1CCCCO[C@@H](CN(C)S(=O)(=O)c2ccc(F)cc2)[C@@H](C)CN([C@@H](C)CO)C(=O)c2cc(NC(=O)NC3CCCCC3)ccc2O1	none
COc1ccccc1NC(=O)CSC1=NC(c2ccccc2)CC(=O)N1 (configuration not stated)	none (no result: T cruzi growth, KDM4C inh, Pf Dd2 inh)
C[C@H](CO)N1C[C@H](C)[C@H](CN(C)CC2CC2)Oc2c(NC(=O)CCCCCC(=O)Nc3ccccc3N)cccc2C1=O	none (no result: T cruzi growth)
O=C(Nc1ccc2c(c1)[C@@H]1C[C@H](CC(=O)N3CCc4ccccc4C3)O[C@H](CO)[C@@H]1O2)Nc1ccccc1F	none (no result: T cruzi growth)
O=C(CSc1n[nH]c(-c2ccc(Cl)cc2)n1)Nc1cccc(Br)c1	none (no result: T cruzi growth, KDM4C inh, Pf Dd2 inh)
COc1ccccc1-n1nnnc1SCC(=O)Nc1ccccc1SC	none (no result: T cruzi growth, KDM4C inh, Pf Dd2 inh)
CC(NC(=O)c1ccccc1)c1nc2ccccc2n1Cc1ccc(Cl)cc1Cl (configuration not stated)	none (no result: T cruzi growth, KDM4C inh, Pf Dd2 inh)
C[C@@H]1CN([C@H](C)CO)C(=O)c2cc(NC(=O)c3ccncc3)ccc2O[C@@H](C)CCCCO[C@H]1CN(C)Cc1ccc(Cl)c(Cl)c1	Pf Dd2 inh -86.2 (no result: T cruzi growth)
C[C@H](CO)N1C[C@H](C)[C@@H](CN(C)C(=O)NC2CCCCC2)Oc2ncc(/C=C/c3ccccc3)cc2C1=O	Pf Dd2 inh -83.7 (no result: T cruzi growth)
CC(C)(C)c1nc2scc(-c3ccc(Cl)cc3)n2n1	none (no result: T cruzi growth, KDM4C inh, Pf Dd2 inh)

Compound activity from PubChem BioAssay.
